From ChEMBL document CHEMBL1759952, “Synthesis and anticancer activities of some novel 2-(benzo[d]thiazol-2-yl)-8-substituted-2H-pyrazolo[4,3-c]quinolin-3(5H)-ones” (Eur J Med Chem, 2011)
In brackets after ≈: the same amount, converted by molar mass.

What was measured:
MDA-MB-435 = assay: Cytotoxicity against human MDA-MB-435 cells for 72 hrs by MTT assay; type: functional, cell-based; settings: MDA-MB-435, 72 h
In short: (§1)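 Cells kept in RPMI 1640 with 10% fetal bovine serum, 2 mM glutamine, 100 U/mL penicillin and streptomycin, at 37 °C under 5% CO₂. Compounds were dissolved in DMSO and diluted with water to 1 mg/mL, then incubated with cells for 72 h. Growth was read by MTT, with doxorubicin as positive control. IC₅₀ is the concentration giving 50% growth inhibition, in triplicate.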

HL-60 = assay: Cytotoxicity against human HL60 cells for 72 hrs by MTT assay; type: functional, cell-based; settings: HL-60, 72 h; in short: as §1
[1] = Toxicity against mouse erythrocytes assessed as hemolysis after 30 mins by spectrometric analysis; type: cell-based, Erythrocyte
In short: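 Used a 2% mouse erythrocyte suspension in 0.85% NaCl with 10 mM CaCl₂. Compounds (DMSO stock diluted in water) were tested across a graded range, 30 min at room temperature, then centrifuged. Released hemoglobin in the supernatant was read at 540 nm. DMSO was the negative control and 1% Triton X-100 the positive control. EC₅₀ = effective concentration.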

HCT-8 = assay: Cytotoxicity against human HCT8 cells for 72 hrs by MTT assay; type: functional, cell-based; settings: HCT-8, 72 h; in short: as §1
SF-295 = assay: Cytotoxicity against human SF295 cells for 72 hrs by MTT assay; type: functional, cell-based; settings: SF-295, 72 h; in short: as §1

Compound | IC50 (MDA-MB-435) [µg/mL] | IC50 (HL-60) [µg/mL] | EC50 at 30 min [1] [µg/mL] | IC50 (HCT-8) [µg/mL] | IC50 (SF-295) [µg/mL]
O=c1c2c[nH]c3ccc(F)cc3c-2nn1-c1nc2ccccc2s1 | > 5 | > 5 | > 250 | > 5 | > 5
Cc1ccc2[nH]cc3c(=O)n(-c4nc5ccccc5s4)nc-3c2c1 | 2.3 (≈ 6.92 µM) | > 5 | > 250 | 4.1 (≈ 12.3 µM) | 4.5 (≈ 13.5 µM)
O=c1c2c[nH]c3ccc(Br)cc3c-2nn1-c1nc2ccccc2s1 | 1.6 (≈ 4.03 µM) | 3 (≈ 7.55 µM) | > 250 | > 5 | 4.1 (≈ 10.3 µM)
COc1ccc2[nH]cc3c(=O)n(-c4nc5ccccc5s4)nc-3c2c1 | > 5 | > 5 | > 250 | > 5 | > 5
O=c1c2c[nH]c3ccc(Cl)cc3c-2nn1-c1nc2ccccc2s1 | > 5 | > 5 | > 250 | > 5 | > 5
O=c1c2c[nH]c3ccccc3c-2nn1-c1nc2ccccc2s1 | > 5 | > 5 | > 250 | > 5 | > 5
O=c1c2c[nH]c3ccc([N+](=O)[O-])cc3c-2nn1-c1nc2ccccc2s1 | > 5 | > 5 | > 250 | > 5 | > 5
COc1cccc2c1C(=O)c1c(O)c3c(c(O)c1C2=O)C[C@@](O)(C(=O)CO)C[C@@H]3O[C@H]1C[C@H](N)[C@H](O)[C@H](C)O1 [DOXORUBICIN] | 0.69 (≈ 1.27 µM) | 0.03 (≈ 0.0552 µM) | – | 0.06 (≈ 0.11 µM) | –
